Data as given in article PMC11480350 (Nature Communications, 2024).
Where a SMILES comes first, the peptide text is derived from it. Where no end group is shown, it is not given here. [ ]: non-standard residue; d: D form. The star is where a group is joined. pS = N[C@@H](COP(=O)(O)O)C(=O)O; Cbz = O=C(OCc1ccccc1)*

Legend:
mouse 14-3-3γ = assay: 14-3-3γ degradation, immunoblotting in HEK-293F cells; type: cell-based
14-3-3γ [1] = biological target: 14-3-3γ (UniProt P61982); assay: anti-Flag; settings: reference: wild-type TLE6
14-3-3γ [2] = biological target: T1, 14-3-3γ (Mus musculus, UniProt P61982); assay: Isothermal titration calorimetry; type: binding; settings: ITC, 25 °C, pH 7.5, 3 independent experiments
T1 sequence (P61982 1-247): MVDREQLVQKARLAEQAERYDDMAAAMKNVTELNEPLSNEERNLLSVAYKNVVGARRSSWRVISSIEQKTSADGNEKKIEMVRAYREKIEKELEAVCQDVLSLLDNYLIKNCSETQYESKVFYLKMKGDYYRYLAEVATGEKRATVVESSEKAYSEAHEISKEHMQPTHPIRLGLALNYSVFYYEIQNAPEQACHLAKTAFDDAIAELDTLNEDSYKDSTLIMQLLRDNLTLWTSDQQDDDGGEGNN
Method in brief: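 Mouse 14-3-3γ was expressed in E. coli as a GST fusion and purified on glutathione resin. The tag was cut with 3C protease, then the protein was polished by anion exchange and Superdex 200. TLE6 phosphopeptides were titrated into 14-3-3γ (e.g., 1.3 mM peptide into 50 μM protein). Data were corrected for dilution heat and curve-fitted for Kd. Three independent titrations, mean ± S.D.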

Mouse zygotes = assay: Early embryonic development of zygotes with PKA inhibitor; type: cell-based; settings: H89 20 μM, commencing from 72 h pHCGi
SCMC = assay: Strep pull-down of 14-3-3 paralogs; type: binding, mouse; settings: Strep-Tactin pull-down, purified SCMC and 14-3-3 paralogs, SDS-PAGE
Method in brief: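 SCMC was expressed in Sf9 cells for 60 h at 27 °C: His-MATER 1–1059, Strep-TLE6 48–581, Strep-FLOPED 1–164, Strep-FILIA 1–124 or 1–256. It was purified by Ni-NTA, anion exchange and Superose 6. GST-14-3-3 paralogs came from E. coli, were 3C-cleaved, and went through anion exchange and Superdex 200. Proteins were mixed with SCMC or buffer control and captured on Strep-Tactin at 4 °C. Washes contained 0.5% NP-40 and elution used 50 mM biotin. Read-out was SDS-PAGE/immunoblot.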

[3] = biological target: His-tagged 14-3-3γ (mouse) (UniProt P61982); assay: ITC

**Q.** With `C[C@@H]1C[C@@H]([C@H](O)CC2CC(=O)NC(=O)C2)C(=O)[C@@H](C)C1` [cycloheximide] as the molecule, how does the “level of exogenous mouse 14-3-3γ” value (mouse 14-3-3γ; cycloheximide 100 μg/ml) read?
**A.** gradually degraded

**Q.** For `CC(C)C[C@@H](C=O)NC(=O)[C@H](CC(C)C)NC(=O)[C@H](CC(C)C)NC(=O)OCc1ccccc1` [MG132] (Cbz-Leu-Leu-Leu-aldehyde), which “decrease in the protein level of 14-3-3γ” value (mouse 14-3-3γ; MG132 20 μM with cycloheximide 100 μg/ml) is on record?
**A.** effectively rescued

**Q.** TLE6 (from UniProt Q9WVB3) S139A was tested. Which “binding against the reference” value (14-3-3γ [1]; sites S139) did it give?
**A.** weaker

**Q.** With “TLE6 (203–214): wild-type TLE6 peptide, residues 203–214 (QPRHRNSLSDSA)” as the molecule, how does the “binding to 14-3-3γ (in words)” value (14-3-3γ [2]) read?
**A.** cannot bind to 14-3-3γ

**Q.** With “TLE6 (133–144): wild-type TLE6 peptide, residues 133–144 (TRRRFLSESDEL)” as the molecule, how does the “binding to 14-3-3γ (in words)” value (14-3-3γ [2]) read?
**A.** cannot bind to 14-3-3γ

**Q.** How did the “progression of early embryonic development” value (Mouse zygotes) turn out when `O=S(=O)(NCCNC/C=C/c1ccc(Br)cc1)c1cccc2cnccc12` [H89] was run?
**A.** markedly retarded

**Q.** For “TLE6 (217–228) pS223: phosphopeptide of TLE6 residues 217–228 carrying phosphorylated Ser223 (FLIKSP[pS]ALLDY)”, which “binding to 14-3-3γ (in words)” value (14-3-3γ [2]) is on record?
**A.** cannot bind to 14-3-3γ

**Q.** Which “binding to the SCMC” value (SCMC) does the source give for “14-3-3γ: mouse 14-3-3 paralog γ (1–247 aa)” here?
**A.** most potent binding partner

**Q.** TLE6 (from UniProt Q9WVB3) S209A was tested. Which “binding against the reference” value (14-3-3γ [1]; sites S209) did it give?
**A.** weaker

**Q.** How did the Kd [3] turn out when TRRRFL[pS]ESDEL [TLE6 (133–144) pS139 phosphopeptide] was run?
**A.** 55.8 µM

**Q.** QPRHRN[pS]LSDSA [TLE6 (203–214) pS209 phosphopeptide] was tested. Which Kd [3] did it give?
**A.** 315 µM
